Source: ChEMBL document CHEMBL4261600 (Eur J Med Chem, 2018)
pEC50: −log10 of the molar value.

What was measured:
[1] = target: Cyclin-dependent kinase 9 (Homo sapiens, UniProt P50750); assay: Inhibition of CDK9 in human HL60 cells assessed as decrease in RNA polymerase 2 phosphorylation at Ser 2 residues in CTD domain after 2 hrs by immunoblotting analysis; format: cell-based
[2] = Half life in beagle dog at 10 mg/kg, po by LC-MS/MS analysis; format: ADME, organism-based, Canis lupus familiaris; conditions: in vivo
[3] = AUC (0 to t) in Sprague-Dawley rat at 20 mg/kg, po by LC-MS/MS analysis; format: ADME, organism-based; conditions: in vivo
Summary of the method: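 Non-compartmental PK. Male SD rats 190-210 g, mice and beagle dogs acclimatized one week, fasted 12 h with water, split into iv and po groups (mice 48, rats 6, dogs 6). iv 3/3/2 mg/kg (mice/rats/dogs); po 10/20/10 mg/kg; vehicle DMSO in 5% glucose water. Blood at 2 or 5 to 720 min; plasma protein-precipitated with methanol, caffeine internal standard, LC-MS/MS.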

[4] = test system: Tyrosine-protein kinase ABL1 (Homo sapiens), P00519 [Y253F]; assay: Binding affinity to human phosphorylated ABL1 Y253F mutant (S229 to K512 residues) expressed in mammalian expression system assessed as remaining unbound target protein level at 1000 nM by Kinomescan method relative to control
Summary of the method: (§1)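 Single-point competition binding screen across a panel of 468 kinases and mutants, with the inhibitor at 1 μM. Binding is read out as percent of a DMSO control, and targets below 1 percent control were classed as strong binders.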

[5] = target: Tyrosine-protein kinase ABL1 (Homo sapiens) (UniProt P00519); assay: Binding affinity to wild-type human non-phosphorylated ABL1 (S229 to K512 residues) expressed in mammalian expression system assessed as remaining unbound target protein level at 1000 nM by Kinomescan method relative to control
Summary of the method: (§2)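 Profiled in a KINOMEscan binding panel with the inhibitor at a single concentration of 1 μM. Binding to each kinase was read out as percent of control, relative to a DMSO control. Strong binders were defined as those with a percent control value below 1.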

[6] = target: Serine/threonine-protein kinase BRSK2 (Homo sapiens) (UniProt Q8IWQ3); assay: Binding affinity to wild-type human full length BRSK2 (M1 to L674 residues) expressed in bacterial expression system assessed as remaining unbound target protein level at 1000 nM by Kinomescan method relative to control; summary of the method: as §1
[7] = target: Calcium/calmodulin-dependent protein kinase type II subunit gamma (Homo sapiens) (UniProt Q13555); assay: Binding affinity to wild-type human partial length CAMK2G (R9 to A303 residues) expressed in bacterial expression system assessed as remaining unbound target protein level at 1000 nM by Kinomescan method relative to control
Summary of the method: (§3)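 KINOMEscan competition binding profile across a panel of 468 kinases and mutants, with the inhibitor tested at a single concentration of 1 μM. Binding is reported as percent of control, meaning signal relative to a DMSO control.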

[8] = target: Cyclin-dependent kinase 7 (Homo sapiens) (UniProt P50613); assay: Binding affinity to wild-type human full length CDK7 (M1 to L344 residues) expressed in mammalian expression system assessed as remaining unbound target protein level at 1000 nM by Kinomescan method relative to control
Summary of the method: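 KINOMEscan competitive binding profile at 1 μM inhibitor. Remaining target binding reported as percent of DMSO control.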

[9] = target: Fibroblast growth factor receptor 1 (Homo sapiens) (UniProt P11362); assay: Binding affinity to wild-type human partial length FGFR1 (P357 to V669 residues) expressed in bacterial expression system assessed as remaining unbound target protein level at 1000 nM by Kinomescan method relative to control
Summary of the method: (§4)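 KINOMEscan binding panel of 468 kinases/mutants. Inhibitor was tested at a single concentration of 1 μM. Binding is reported as percent of control, defined relative to a DMSO control.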

[10] = test system: Receptor-type tyrosine-protein kinase FLT3 (Homo sapiens), P36888 [D835V]; assay: Binding affinity to human partial length FLT3 D835V mutant (V592 to Y969 residues) expressed in bacterial expression system assessed as remaining unbound target protein level at 1000 nM by Kinomescan method relative to control
Summary of the method: (§5)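 KINOMEscan competition-binding profiling across the panel of 468 kinases and mutants, with inhibitor tested at 1 μM. Binding is expressed as percent of control, with DMSO as the reference control.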

[11] = target: Homeodomain-interacting protein kinase 1 (Homo sapiens) (UniProt Q86Z02); assay: Binding affinity to wild-type human partial length HIPK1 (M146 to I555 residues) expressed in mammalian expression system assessed as remaining unbound target protein level at 1000 nM by Kinomescan method relative to control
[12] = test system: Mast/stem cell growth factor receptor Kit (Homo sapiens), P10721 [L576P]; assay: Binding affinity to human partial length KIT L576P mutant (Y545 to D952 residues) expressed in bacterial expression system assessed as remaining unbound target protein level at 1000 nM by Kinomescan method relative to control; summary of the method: as §5
[13] = target: Mitogen-activated protein kinase kinase kinase 10 (Homo sapiens) (UniProt Q02779); assay: Binding affinity to wild-type human partial length MLK2 (V52 to W380 residues) expressed in bacterial expression system assessed as remaining unbound target protein level at 1000 nM by Kinomescan method relative to control; summary of the method: as §4
[14] = target: Serine/threonine-protein kinase 4 (Homo sapiens) (UniProt Q13043); assay: Binding affinity to wild-type human full length MST1 (M1 to F487 residues) expressed in bacterial expression system assessed as remaining unbound target protein level at 1000 nM by Kinomescan method relative to control; summary of the method: as §3
[15] = target: Phosphatidylinositol 4-phosphate 5-kinase type-1 alpha (Homo sapiens) (UniProt Q99755); assay: Binding affinity to wild-type human full length PIP5K1A (M1 to H562 residues) expressed in bacterial expression system assessed as remaining unbound target protein level at 1000 nM by Kinomescan method relative to control; summary of the method: as §2
[16] = target: Ribosomal protein S6 kinase alpha-2 (Homo sapiens) (UniProt Q15349); assay: Binding affinity to wild-type human partial length N-terminal RSK3 kinase domain 1 (M1 to Q385 residues) expressed in bacterial expression system assessed as remaining unbound target protein level at 1000 nM by Kinomescan method relative to control
[17] = target: STE20-like serine/threonine-protein kinase (Homo sapiens) (UniProt Q9H2G2); assay: Binding affinity to wild-type human partial length SLK (S14 to A307 residues) expressed in bacterial expression system assessed as remaining unbound target protein level at 1000 nM by Kinomescan method relative to control
[18] = target: SRSF protein kinase 3 (Homo sapiens) (UniProt Q9UPE1); assay: Binding affinity to wild-type human partial length SRPK3 (P41 to P567 residues) expressed in bacterial expression system assessed as remaining unbound target protein level at 1000 nM by Kinomescan method relative to control
[19] = target: BDNF/NT-3 growth factors receptor (Homo sapiens) (UniProt Q16620); assay: Binding affinity to wild-type human partial length TRKB (Q547 to G838 residues) expressed in mammalian expression system assessed as remaining unbound target protein level at 1000 nM by Kinomescan method relative to control

Chain of Cyclin-dependent kinase 9 (P50750 whole entry, the tested form may be a part): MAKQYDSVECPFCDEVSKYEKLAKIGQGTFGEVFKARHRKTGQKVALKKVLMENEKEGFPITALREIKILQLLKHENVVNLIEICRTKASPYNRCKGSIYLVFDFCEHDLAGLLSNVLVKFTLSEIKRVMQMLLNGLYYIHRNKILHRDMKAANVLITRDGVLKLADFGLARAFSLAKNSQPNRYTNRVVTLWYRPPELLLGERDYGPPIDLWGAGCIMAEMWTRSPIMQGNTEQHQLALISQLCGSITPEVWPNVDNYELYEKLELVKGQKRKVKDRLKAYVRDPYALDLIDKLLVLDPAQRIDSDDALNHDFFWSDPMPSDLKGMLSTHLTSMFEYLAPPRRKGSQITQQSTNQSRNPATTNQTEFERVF
Chain of Serine/threonine-protein kinase BRSK2 (Homo sapiens) (Q8IWQ3 whole entry, the tested form may be a part): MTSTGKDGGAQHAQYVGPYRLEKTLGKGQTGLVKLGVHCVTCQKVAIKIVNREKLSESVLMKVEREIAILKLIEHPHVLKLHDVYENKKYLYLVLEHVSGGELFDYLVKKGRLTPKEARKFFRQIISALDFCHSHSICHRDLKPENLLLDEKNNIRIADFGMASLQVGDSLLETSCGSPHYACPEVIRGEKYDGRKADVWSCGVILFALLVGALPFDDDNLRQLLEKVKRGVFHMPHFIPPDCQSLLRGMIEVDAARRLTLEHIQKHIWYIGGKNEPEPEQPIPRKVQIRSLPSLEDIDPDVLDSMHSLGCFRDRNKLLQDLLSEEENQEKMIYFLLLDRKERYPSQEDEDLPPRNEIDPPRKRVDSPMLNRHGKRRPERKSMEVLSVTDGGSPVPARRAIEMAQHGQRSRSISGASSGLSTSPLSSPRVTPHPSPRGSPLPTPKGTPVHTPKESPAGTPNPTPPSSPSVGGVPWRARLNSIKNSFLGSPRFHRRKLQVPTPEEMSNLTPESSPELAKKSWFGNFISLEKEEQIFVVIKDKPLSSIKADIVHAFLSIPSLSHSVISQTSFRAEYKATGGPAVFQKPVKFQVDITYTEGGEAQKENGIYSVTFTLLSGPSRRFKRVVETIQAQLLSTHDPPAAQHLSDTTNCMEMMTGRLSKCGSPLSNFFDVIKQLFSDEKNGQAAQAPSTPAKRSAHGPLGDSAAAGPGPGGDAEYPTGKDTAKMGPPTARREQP
Chain of Homeodomain-interacting protein kinase 1 (Homo sapiens) (Q86Z02 whole entry, looked up, the tested form may be a part): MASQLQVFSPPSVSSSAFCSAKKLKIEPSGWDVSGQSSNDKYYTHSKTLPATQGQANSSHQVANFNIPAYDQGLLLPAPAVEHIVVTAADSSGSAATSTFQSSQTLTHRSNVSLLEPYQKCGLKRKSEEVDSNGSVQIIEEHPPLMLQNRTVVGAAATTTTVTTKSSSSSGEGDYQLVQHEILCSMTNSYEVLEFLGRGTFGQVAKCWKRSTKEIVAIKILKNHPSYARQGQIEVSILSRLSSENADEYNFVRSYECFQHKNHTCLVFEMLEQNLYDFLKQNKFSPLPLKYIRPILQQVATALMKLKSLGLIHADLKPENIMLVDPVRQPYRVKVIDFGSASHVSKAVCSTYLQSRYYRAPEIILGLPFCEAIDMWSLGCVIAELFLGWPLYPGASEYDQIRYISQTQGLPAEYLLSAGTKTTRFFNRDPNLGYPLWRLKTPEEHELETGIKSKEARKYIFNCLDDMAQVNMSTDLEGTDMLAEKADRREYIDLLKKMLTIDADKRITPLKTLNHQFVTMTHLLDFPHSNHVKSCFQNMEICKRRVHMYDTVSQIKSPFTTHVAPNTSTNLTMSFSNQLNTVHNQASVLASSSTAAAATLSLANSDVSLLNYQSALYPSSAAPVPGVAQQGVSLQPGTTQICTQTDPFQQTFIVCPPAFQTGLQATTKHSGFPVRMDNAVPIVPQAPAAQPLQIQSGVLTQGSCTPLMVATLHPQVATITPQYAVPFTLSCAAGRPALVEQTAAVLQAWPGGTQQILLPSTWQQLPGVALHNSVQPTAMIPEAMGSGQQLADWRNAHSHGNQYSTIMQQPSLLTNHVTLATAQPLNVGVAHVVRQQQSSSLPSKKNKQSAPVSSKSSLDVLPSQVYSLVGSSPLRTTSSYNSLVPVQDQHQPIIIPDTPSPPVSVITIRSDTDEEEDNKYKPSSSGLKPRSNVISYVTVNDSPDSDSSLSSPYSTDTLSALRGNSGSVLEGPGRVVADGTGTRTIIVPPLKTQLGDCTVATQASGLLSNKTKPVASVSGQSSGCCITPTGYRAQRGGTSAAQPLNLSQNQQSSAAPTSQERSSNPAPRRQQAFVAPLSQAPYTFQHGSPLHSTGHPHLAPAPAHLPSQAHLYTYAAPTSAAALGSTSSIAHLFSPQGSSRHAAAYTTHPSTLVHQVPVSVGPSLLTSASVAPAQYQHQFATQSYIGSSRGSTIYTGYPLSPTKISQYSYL
Chain of Phosphatidylinositol 4-phosphate 5-kinase type-1 alpha (Homo sapiens) (Q99755 whole entry, the tested form may be a part): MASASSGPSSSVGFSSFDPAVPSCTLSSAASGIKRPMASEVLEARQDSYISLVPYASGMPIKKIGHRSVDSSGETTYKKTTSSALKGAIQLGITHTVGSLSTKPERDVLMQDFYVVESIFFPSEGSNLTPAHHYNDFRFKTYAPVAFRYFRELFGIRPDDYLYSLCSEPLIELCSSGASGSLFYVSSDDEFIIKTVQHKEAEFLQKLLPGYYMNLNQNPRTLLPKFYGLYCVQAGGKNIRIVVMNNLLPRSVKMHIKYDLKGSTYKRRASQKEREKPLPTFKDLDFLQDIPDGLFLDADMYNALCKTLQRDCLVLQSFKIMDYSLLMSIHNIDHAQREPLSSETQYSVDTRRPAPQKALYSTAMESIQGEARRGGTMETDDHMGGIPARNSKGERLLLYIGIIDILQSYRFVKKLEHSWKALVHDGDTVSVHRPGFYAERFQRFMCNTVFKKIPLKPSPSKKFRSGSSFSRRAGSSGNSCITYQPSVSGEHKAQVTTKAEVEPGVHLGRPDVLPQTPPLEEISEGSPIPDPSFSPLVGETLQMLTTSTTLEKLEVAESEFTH
Chain of Cyclin-dependent kinase 7 (Homo sapiens) (P50613 whole entry, the tested form may be a part): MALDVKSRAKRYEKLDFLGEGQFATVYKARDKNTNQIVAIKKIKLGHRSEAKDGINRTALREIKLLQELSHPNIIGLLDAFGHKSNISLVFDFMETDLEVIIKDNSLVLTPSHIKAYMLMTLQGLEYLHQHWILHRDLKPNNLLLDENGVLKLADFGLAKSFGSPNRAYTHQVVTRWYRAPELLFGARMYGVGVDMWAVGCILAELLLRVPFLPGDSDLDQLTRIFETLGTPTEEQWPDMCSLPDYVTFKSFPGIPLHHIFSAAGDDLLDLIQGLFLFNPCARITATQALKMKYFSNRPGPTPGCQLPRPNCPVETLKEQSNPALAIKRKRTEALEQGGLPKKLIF
Chain of Ribosomal protein S6 kinase alpha-2 (Homo sapiens) (Q15349 whole entry, the tested form may be a part): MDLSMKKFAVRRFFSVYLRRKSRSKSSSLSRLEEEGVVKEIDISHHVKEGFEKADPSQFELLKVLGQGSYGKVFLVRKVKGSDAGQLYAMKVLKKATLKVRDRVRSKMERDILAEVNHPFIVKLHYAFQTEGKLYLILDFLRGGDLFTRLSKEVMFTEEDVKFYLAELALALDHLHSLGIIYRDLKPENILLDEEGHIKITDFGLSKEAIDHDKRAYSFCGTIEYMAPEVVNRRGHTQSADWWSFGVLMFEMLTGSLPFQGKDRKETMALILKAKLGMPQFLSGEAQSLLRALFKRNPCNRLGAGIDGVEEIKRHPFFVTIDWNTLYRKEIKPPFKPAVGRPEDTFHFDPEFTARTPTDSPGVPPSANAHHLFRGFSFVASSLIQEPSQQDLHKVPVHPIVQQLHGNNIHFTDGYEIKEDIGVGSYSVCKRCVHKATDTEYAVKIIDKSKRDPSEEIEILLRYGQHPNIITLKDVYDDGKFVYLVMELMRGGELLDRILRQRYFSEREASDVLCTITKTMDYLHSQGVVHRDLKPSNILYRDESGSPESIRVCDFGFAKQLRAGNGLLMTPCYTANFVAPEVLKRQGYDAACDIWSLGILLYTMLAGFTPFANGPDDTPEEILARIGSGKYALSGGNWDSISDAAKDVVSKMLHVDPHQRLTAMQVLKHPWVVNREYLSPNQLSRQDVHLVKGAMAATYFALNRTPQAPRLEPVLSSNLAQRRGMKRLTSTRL
Chain of SRSF protein kinase 3 (Homo sapiens) (Q9UPE1 whole entry, the tested form may be a part): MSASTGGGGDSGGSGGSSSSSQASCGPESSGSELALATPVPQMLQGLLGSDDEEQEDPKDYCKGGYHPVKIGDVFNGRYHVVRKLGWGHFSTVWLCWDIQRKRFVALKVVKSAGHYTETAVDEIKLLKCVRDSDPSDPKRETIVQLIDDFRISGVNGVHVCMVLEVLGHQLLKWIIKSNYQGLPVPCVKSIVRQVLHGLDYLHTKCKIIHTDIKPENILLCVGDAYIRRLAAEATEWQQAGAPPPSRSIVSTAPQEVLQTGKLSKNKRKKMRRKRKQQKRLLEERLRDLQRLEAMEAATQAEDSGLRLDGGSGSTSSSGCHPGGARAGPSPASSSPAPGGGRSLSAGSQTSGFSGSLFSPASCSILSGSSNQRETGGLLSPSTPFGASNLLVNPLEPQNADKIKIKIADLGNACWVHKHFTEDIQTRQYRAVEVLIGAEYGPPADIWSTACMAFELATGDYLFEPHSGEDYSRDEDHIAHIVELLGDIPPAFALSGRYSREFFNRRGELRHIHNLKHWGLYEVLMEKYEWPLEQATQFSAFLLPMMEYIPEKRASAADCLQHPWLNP
Chain of Serine/threonine-protein kinase 4 (Homo sapiens) (Q13043 whole entry, the tested form may be a part): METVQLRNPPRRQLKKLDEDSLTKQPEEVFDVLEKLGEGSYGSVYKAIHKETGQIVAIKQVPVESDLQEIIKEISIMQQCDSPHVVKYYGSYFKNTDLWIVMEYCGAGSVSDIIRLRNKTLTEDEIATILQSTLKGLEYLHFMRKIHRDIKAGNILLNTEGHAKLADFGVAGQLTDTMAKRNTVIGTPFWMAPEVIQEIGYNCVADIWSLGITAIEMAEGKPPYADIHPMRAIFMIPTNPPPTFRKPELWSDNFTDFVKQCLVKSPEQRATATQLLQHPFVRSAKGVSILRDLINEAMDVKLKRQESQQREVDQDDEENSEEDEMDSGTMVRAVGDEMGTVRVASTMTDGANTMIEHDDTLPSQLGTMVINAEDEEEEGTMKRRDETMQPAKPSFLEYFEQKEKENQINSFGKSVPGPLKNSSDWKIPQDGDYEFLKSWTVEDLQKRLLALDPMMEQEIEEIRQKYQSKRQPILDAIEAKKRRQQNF

SMILES: COCCN[C@H]1CC[C@H](Nc2cc(-c3csc(NCC4(C#N)CCOCC4)n3)c(Cl)cn2)CC1
- pEC50 [1]: > 7.00
- inhibition [1]: Dose-dependent effect
- half-life [2]: 20.4 h
- AUC(0-t) [3]: 1780 ng·h/mL
- Activity [4]: 87%
- Activity [5]: 100%
- Activity [6]: 75%
- Activity [7]: 99%
- Activity [8]: 1.8%
- Activity [9]: 95%
- Activity [10]: 88%
- Activity [11]: 60%
- Activity [12]: 90%
- Activity [13]: 99%
- Activity [14]: 99%
- Activity [15]: 100%
- Activity [16]: 90%
- Activity [17]: 81%
- Activity [18]: 98%
- Activity [19]: 79%
